Assay [1] relates to Pseudomonas aeruginosa. Put plainly: Antimicrobial activity against Pseudomonas aeruginosa PAO1 assessed as inhibition of bacterial growth in presence of iron-depleted CAA medium. Format: functional, organism-based.
Assay [2] deals with Pseudomonas aeruginosa. The assay is described as follows: Antimicrobial activity against Pseudomonas aeruginosa harboring deltapvdF-deltapchA mutant assessed as increase in pfeA transcription level at 10 uM incubated for 8 hrs in presence of iron-depleted CAA medium by qRT-PCR analysis. Format: functional, organism-based. The gist of the method:
(§1)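 Cells grown in CAA medium for 8 h at 30 °C with vigorous shaking, with or without 10 μM compound; 2.5 x 10⁸ cells stabilized in two volumes RNAprotect; RNA processed per earlier protocol; RT-qPCR with primer efficiencies from serially diluted genomic DNA; double ΔCT analysis.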

Assay [3] concerns Pseudomonas aeruginosa. Put plainly: Antimicrobial activity against Pseudomonas aeruginosa harboring deltapvdF-deltapchA mutant assessed as inhibition of bacterial growth by measuring minimal inhibitory concentration incubated for 24 hrs in presence of iron-depleted CAA medium. In kind it is functional.
Assay [4] deals with Pseudomonas aeruginosa. Put plainly: Antimicrobial activity against Pseudomonas aeruginosa harboring deltapvdF-deltapchA mutant assessed as inhibition of bacterial growth by measuring minimal inhibitory concentration incubated for 48 hrs in presence of iron-depleted CAA medium. In kind it is functional.
Assay [5] has as its system Pseudomonas aeruginosa. Put plainly: Antimicrobial activity against Pseudomonas aeruginosa harboring deltapvdF-deltapchA mutant with PirA deletion assessed as reduction of bacterial growth at 10 uM by growth kinetic assay. In kind it is functional, organism-based. The gist of the method: (§2)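 Overnight LB culture washed, regrown in CAA at 30 °C, washed, resuspended in CAA at OD600 0.02; fresh sterile-filtered aqueous compound added to 10 µM final; OD600 read in plate reader for 48 h at 30 °C with regular agitation.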

Assay [6] concerns Pseudomonas aeruginosa. The assay is described as follows: Antimicrobial activity against Pseudomonas aeruginosa harboring deltapvdF-deltapchA mutant with PfeA deletion assessed as reduction of bacterial growth at 10 uM by growth kinetic assay. In kind it is functional, organism-based. The procedure, abridged:
as §2

For assay [7], the system named is Pseudomonas aeruginosa. The assay is described as follows: Antimicrobial activity against Pseudomonas aeruginosa harboring deltapvdF-deltapchA mutant with PirA-PfeA dual deletion assessed as reduction of bacterial growth at 10 uM by growth kinetic assay. In kind it is functional, organism-based. The gist of the method:
as §2

Assay [8] deals with Pseudomonas aeruginosa. The assay is described as follows: Antimicrobial activity against Pseudomonas aeruginosa harboring deltapvdF-deltapchA mutant assessed as decrease in fptA transcription level at 10 uM incubated for 8 hrs in presence of iron-depleted CAA medium by qRT-PCR analysis. In kind it is functional, organism-based. The gist of the method: as §1
For orientation: Real-time PCR tracks product formation cycle by cycle.

For assay [9], the system named is Pseudomonas aeruginosa. The assay is described as follows: Antimicrobial activity against Pseudomonas aeruginosa harboring deltapvdF-deltapchA mutant assessed as effect on pirA transcription level at 10 uM incubated for 8 hrs in presence of iron-depleted CAA medium by qRT-PCR analysis. Format: functional, organism-based. The procedure, abridged: as §1

Calls of active or inactive are those of the source. The calls are words filed in the database; no cut-off is given here. Where a SMILES comes first, the peptide text is derived from it. The star is where a group is joined. X6 = CC(=O)Oc1cccc(C(=O)NCc2cc(CNC(=O)c3cccc(OC(C)=O)c3OC(C)=O)c(NC(=O)CCCc3cn(CCOCCOCCOCCOCCOCCOCCOCCOCCNC(=O)COCC(=O)*)nn3)c(CNC(=O)c3cccc(OC(C)=O)c3OC(C)=O)c2)c1OC(C)=O; X1 = O=C(COCC(=O)*)NCCOCCOCCOCCOCCOCCOCCOCCOCCn1cc(CCCC(=O)Nc2c(CNC(=O)c3cccc(O)c3O)cc(CNC(=O)c3cccc(O)c3O)cc2CNC(=O)c2cccc(O)c2O)nn1; Benzoyl(2,3-diOH) = O=C(c1cccc(O)c1O)*

Among the data in ChEMBL document CHEMBL5316281, “Trojan Horse Siderophore Conjugates Induce Pseudomonas aeruginosa Suicide and Qualify the TonB Protein as a Novel Antibiotic Target” (2023) are Activity and MIC values, retold here.

Regarding H-VDLGATMITSNK-NH2, the result in assay [1] and in assay [2] was inactive.
In the case of `CC[C@H](C)[C@H](NC(=O)[C@H](CC(C)C)NC(=O)[C@H](CO)NC(=O)COCC(=O)NCCOCCOCCOCCOCCOCCOCCOCCOCCn1cc(CCCC(=O)Nc2c(CNC(=O)c3cccc(O)c3O)cc(CNC(=O)c3cccc(O)c3O)cc2CNC(=O)c2cccc(O)c2O)nn1)C(=O)N[C@@H](CCCNC(=N)N)C(=O)N[C@H](C(=O)N[C@@H](CO)C(=O)N[C@@H](CCC(N)=O)C(=O)N[C@@H](CC(=O)O)C(=O)N[C@@H](CC(=O)O)C(=O)N[C@@H](CC(C)C)C(=O)N[C@H](C(=O)N[C@@H](CCC(N)=O)C(=O)N[C@@H](CCSC)C(=O)N[C@@H](CO)C(=O)N1CCC[C@H]1C(=O)N[C@@H](CO)C(=O)N[C@H](C(=O)N[C@H](C(=O)N[C@@H](CO)C(=O)N[C@@H](C)C(=O)N[C@@H](C)C(=O)N[C@@H](CCCNC(=N)N)C(=O)N1CCC[C@H]1C(=O)N[C@@H](CCCCN)C(N)=O)[C@@H](C)CC)C(C)C)C(C)C)C(C)C` (X1-SLIRVSQDDLVQMSPSVISAARPK-NH2), the MIC in assay [3] and in [4] was above 64 µM in each case. Moreover, the outcome in assay [1] and in [5] was inactive. The result in [6] and in assay [7] was Active.
As to `CSCC[C@H](NC(=O)[C@H](CCC(N)=O)NC(=O)[C@@H](NC(=O)[C@H](CC(C)C)NC(=O)[C@H](CC(=O)O)NC(=O)[C@H](CC(=O)O)NC(=O)COCC(=O)NCCOCCOCCOCCOCCOCCOCCOCCOCCn1cc(CCCC(=O)Nc2c(CNC(=O)c3cccc(O)c3O)cc(CNC(=O)c3cccc(O)c3O)cc2CNC(=O)c2cccc(O)c2O)nn1)C(C)C)C(=O)N[C@@H](CO)C(=O)N1CCC[C@H]1C(=O)N[C@@H](CO)C(=O)N[C@H](C(=O)N[C@@H](CCCCN)C(N)=O)C(C)C` (X1-DDLVQMSPSVK-NH2), the MIC in [3] and in assay [4] was above 64 µM throughout. The outcome in [1] was inactive.
For the compound H-SLIRVSQDDLVQMSPSVISAARPK-NH2, the outcome in [1], in assay [9], in assay [2], in assay [5], in [6] and in assay [7] was inactive. In assay [8], the outcome was Active.
`CC[C@H](C)[C@H](NC(=O)[C@H](CC(C)C)NC(=O)[C@@H](N)CO)C(=O)N[C@@H](CCCNC(=N)N)C(=O)N[C@H](C(=O)N[C@@H](CO)C(=O)N[C@@H](CCC(N)=O)C(=O)N[C@@H](CC(=O)O)C(=O)N[C@@H](CC(=O)O)C(=O)N[C@@H](CC(C)C)C(=O)N[C@H](C(=O)N[C@@H](CCC(N)=O)C(=O)N[C@@H](CCSC)C(=O)N[C@@H](CO)C(=O)N1CCC[C@H]1C(=O)N[C@@H](CO)C(=O)N[C@H](C(=O)N[C@H](C(=O)N[C@@H](CO)C(=O)N[C@@H](C)C(=O)N[C@@H](C)C(=O)N[C@@H](CCCNC(=N)N)C(=O)N1CCC[C@H]1C(=O)N[C@@H](CCCCNC(=O)COCC(=O)NCCOCCOCCOCCOCCOCCOCCOCCOCCn1cc(CCCC(=O)Nc2c(CNC(=O)c3cccc(O)c3O)cc(CNC(=O)c3cccc(O)c3O)cc2CNC(=O)c2cccc(O)c2O)nn1)C(N)=O)[C@@H](C)CC)C(C)C)C(C)C)C(C)C` (H-SLIRVSQDDLVQMSPSVISAARPK(X1)-NH2): the MIC in assay [3] and in assay [4] was above 64 µM throughout. Also, the outcome in assay [1] and in [5] was inactive. The result in [6] and in assay [7] was Active.
Consider `CC[C@@H](C)[C@@H](NC(=O)[C@@H](CCSC)NC(=O)[C@H](NC(=O)[C@@H](C)NC(=O)CNC(=O)[C@@H](CC(C)C)NC(=O)[C@@H](CC(=O)O)NC(=O)[C@H](NC(=O)[C@@H](CO)NC(=O)[C@@H](CO)NC(=O)[C@@H](CC(=O)O)NC(=O)c1cccc(O)c1O)C(C)C)[C@H](C)O)C(=O)N[C@@H](C(=O)N[C@H](CO)C(=O)N[C@H](CC(N)=O)C(=O)N[C@H](CCC(N)=O)C(=O)N[C@H](CC(C)C)C(=O)NCC(=O)N[C@@H](C(=O)N[C@@H](C(=O)N[C@H](CCCCN)C(N)=O)[C@H](C)CC)[C@H](C)O)[C@@H](C)O`, for which the MIC in assay [3] and in [4] was above 64 µM throughout. Also, in [1], the result was inactive.
As to `CC[C@H](C)[C@H](NC(=O)[C@@H](NC(=O)c1cccc(O)c1O)C(C)C)C(=O)N[C@@H](CCC(=O)O)C(=O)N[C@@H](CC(C)C)C(=O)NCC(=O)N[C@@H](CCC(=O)O)C(=O)N[C@@H](CCC(N)=O)C(=O)N[C@H](C(=O)N[C@H](C(=O)N[C@H](C(=O)N[C@@H](C)C(=O)N[C@H](C(=O)N[C@@H](C)C(=O)N[C@@H](CCC(N)=O)C(=O)N[C@@H](CCC(=O)O)C(=O)N[C@@H](CCC(=O)O)C(=O)N[C@H](C(=O)N[C@@H](CCCCN)C(=O)N[C@@H](CCC(N)=O)C(=O)N[C@@H](CCCCN)C(N)=O)[C@@H](C)O)[C@@H](C)O)C(C)C)C(C)C)[C@@H](C)O` ({Benzoyl(2,3-diOH)}-VIELGEQTVVATAQEETKQK-NH2), the MIC in assay [3] and in assay [4] was above 64 µM in each case. In addition, the outcome in assay [1] was inactive.
Consider `CN[C@@H]1[C@@H](O)[C@@H](O[C@@H]2[C@@H](O)[C@H](O[C@H]3O[C@H](C(C)N)CC[C@H]3N)[C@@H](N)C[C@H]2N)OC[C@]1(C)O` (some centres not stated) [GENTAMICIN C2], for which the figures for the MIC in assay [3] and in assay [4] were 1 µM and 4 µM, respectively. Further, the result in assay [1] was inactive.
For `CC[C@H](C)[C@H](NC(=O)[C@@H](N)C(C)C)C(=O)N[C@@H](CCC(=O)O)C(=O)N[C@@H](CC(C)C)C(=O)NCC(=O)N[C@@H](CCC(=O)O)C(=O)N[C@@H](CCC(N)=O)C(=O)N[C@H](C(=O)N[C@H](C(=O)N[C@H](C(=O)N[C@@H](C)C(=O)N[C@H](C(=O)N[C@@H](C)C(=O)N[C@@H](CCC(N)=O)C(=O)N[C@@H](CCC(=O)O)C(=O)N[C@@H](CCC(=O)O)C(=O)N[C@H](C(=O)N[C@@H](CCCCN)C(=O)N[C@@H](CCC(N)=O)C(=O)N[C@@H](CCCCNC(=O)COCC(=O)NCCOCCOCCOCCOCCOCCOCCOCCOCCn1cc(CCCC(=O)Nc2c(CNC(=O)c3cccc(OC(C)=O)c3OC(C)=O)cc(CNC(=O)c3cccc(OC(C)=O)c3OC(C)=O)cc2CNC(=O)c2cccc(OC(C)=O)c2OC(C)=O)nn1)C(N)=O)[C@@H](C)O)[C@@H](C)O)C(C)C)C(C)C)[C@@H](C)O` (H-VIELGEQTVVATAQEETKQK(X6)-NH2), in that order: above 64 µM, above 64 µM and “inactive”.
H-GEQTVVATAQK-NH2: the outcome in [1] and in assay [2] was inactive.
On to `CC(C)[C@H](NC(=O)[C@@H](NC(=O)[C@@H](NC(=O)[C@H](CCC(N)=O)NC(=O)[C@H](CCC(=O)O)NC(=O)COCC(=O)NCCOCCOCCOCCOCCOCCOCCOCCOCCn1cc(CCCC(=O)Nc2c(CNC(=O)c3cccc(O)c3O)cc(CNC(=O)c3cccc(O)c3O)cc2CNC(=O)c2cccc(O)c2O)nn1)[C@@H](C)O)C(C)C)C(=O)N[C@@H](C)C(=O)N[C@H](C(=O)N[C@@H](C)C(=O)N[C@@H](CCC(N)=O)C(=O)N[C@@H](CCCCN)C(N)=O)[C@@H](C)O` (X1-EQTVVATAQK-NH2), for which the minimal inhibitory concentration (MIC) in [3] and in assay [4] was above 64 µM in each case. Further, the result in assay [1] was inactive.
For `CC[C@H](C)[C@H](NC(=O)[C@@H](NC(=O)COCC(=O)NCCOCCOCCOCCOCCOCCOCCOCCOCCn1cc(CCCC(=O)Nc2c(CNC(=O)c3cccc(O)c3O)cc(CNC(=O)c3cccc(O)c3O)cc2CNC(=O)c2cccc(O)c2O)nn1)C(C)C)C(=O)N[C@@H](CCC(=O)O)C(=O)N[C@@H](CC(C)C)C(=O)NCC(=O)N[C@@H](CCC(=O)O)C(=O)N[C@@H](CCC(N)=O)C(=O)N[C@H](C(=O)N[C@H](C(=O)N[C@H](C(=O)N[C@@H](C)C(=O)N[C@H](C(=O)N[C@@H](C)C(=O)N[C@@H](CCC(N)=O)C(=O)N[C@@H](CCC(=O)O)C(=O)N[C@@H](CCC(=O)O)C(=O)N[C@H](C(=O)N[C@@H](CCCCN)C(=O)N[C@@H](CCC(N)=O)C(=O)N[C@@H](CCCCN)C(N)=O)[C@@H](C)O)[C@@H](C)O)C(C)C)C(C)C)[C@@H](C)O` (X1-VIELGEQTVVATAQEETKQK-NH2), the MIC in assay [3] and in assay [4] was above 64 µM each time. Also, the outcome in [1] and in assay [5] was inactive. Also, the result in assay [6] and in assay [7] was Active.
`CC[C@H](C)[C@H](NC(=O)[C@H](CCSC)NC(=O)[C@@H](NC(=O)[C@H](C)NC(=O)CNC(=O)[C@H](CC(C)C)NC(=O)[C@H](CC(=O)O)NC(=O)[C@@H](NC(=O)COCC(=O)NCCOCCOCCOCCOCCOCCOCCOCCOCCn1cc(CCCC(=O)Nc2c(CNC(=O)c3cccc(O)c3O)cc(CNC(=O)c3cccc(O)c3O)cc2CNC(=O)c2cccc(O)c2O)nn1)C(C)C)[C@@H](C)O)C(=O)N[C@H](C(=O)N[C@@H](CO)C(=O)N[C@@H](CC(N)=O)C(=O)N[C@@H](CCCCN)C(N)=O)[C@@H](C)O` (X1-VDLGATMITSNK-NH2): the MIC in assay [3] and in assay [4] was above 64 µM throughout. In assay [1], the outcome was inactive.
Turning to H-DDLVQMSPSVK-NH2, the outcome in assay [1] and in assay [2] was inactive.

In general, MIC refers to the least concentration at which growth counts as inhibited.
